Results as given in ChEMBL document CHEMBL3739408, “Antibacterial Prenylated Acylphloroglucinols from Psorothamnus fremontii” (J Nat Prod, 2015).
Converted amounts (≈) assume the structure as drawn.

Tests used:
Enterococcus faecalis [1] = assay: Antibacterial activity against vancomycin-sensitive Enterococcus faecalis ATCC 29212 by plate reader analysis; type: functional, organism-based
Summary of the method: (§1)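 Strains from ATCC; modified CLSI broth microdilution. Samples in DMSO were serially diluted in 20% DMSO–saline and plated in duplicate. Inocula were set by adjusting OD630 to give the final target CFU/mL. Methicillin and vancomycin were positive controls, with highest test concentrations of 50 and 20 μg/mL. IC50 is the 50% growth inhibition relative to controls, from curve fitting.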

Enterococcus faecium = assay: Antibacterial activity against vancomycin-resistant Enterococcus faecium ATCC 700221 by plate reader analysis; type: functional, organism-based; summary of the method: as §1
Enterococcus faecalis [2] = assay: Antibacterial activity against low level vancomycin-resistant Enterococcus faecalis ATCC 51299 by plate reader analysis; type: functional, organism-based; summary of the method: as §1
Staphylococcus aureus [3] = assay: Antibacterial activity against methicillin-resistant Staphylococcus aureus ATCC 1708 by plate reader analysis; type: functional, organism-based; summary of the method: as §1
LLC-PK1 = assay: Cytotoxicity against pig LLC-PK1 cells assessed as cell viability after 48 hrs by neutral red-based assay; settings: Sus scrofa, LLC-PK1, 48 h
Summary of the method: (§2)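 Mammalian cell lines from ATCC: human hepatic carcinoma HepG2, pig kidney epithelial LLC-PK1, and African green monkey kidney Vero. Highest test concentration was 50 μg/mL, and doxorubicin was the positive control at up to 10 μg/mL. IC50 was taken as the concentration giving 50% growth inhibition of the mammalian cells.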

Staphylococcus aureus [4] = assay: Antibacterial activity against methicillin-resistant Staphylococcus aureus ATCC 1717 by plate reader analysis; type: functional, organism-based; summary of the method: as §1
HepG2 = assay: Cytotoxicity against human HepG2 cells assessed as cell viability after 48 hrs by neutral red-based assay; settings: HepG2, 48 h; summary of the method: as §2
Staphylococcus aureus [5] = assay: Antibacterial activity against methicillin-resistant Staphylococcus aureus ATCC 1696 by plate reader analysis; type: functional, organism-based; summary of the method: as §1
Staphylococcus aureus [6] = assay: Antibacterial activity against methicillin-resistant Staphylococcus aureus ATCC 33591 by plate reader analysis; type: functional, organism-based; summary of the method: as §1
Vero = assay: Cytotoxicity against African green monkey Vero cells assessed as cell viability after 48 hrs by neutral red-based assay; settings: Chlorocebus sabaeus; summary of the method: as §2
Staphylococcus aureus [7] = assay: Antibacterial activity against methicillin-sensitive Staphylococcus aureus ATCC 29213 by plate reader analysis; type: functional, organism-based; summary of the method: as §1

SMILES	IC50 (Enterococcus faecalis [1])	IC50 (Enterococcus faecium)	IC50 (Enterococcus faecalis [2])	IC50 (Staphylococcus aureus [3])	IC50 (LLC-PK1)	IC50 (Staphylococcus aureus [4])	IC50 (HepG2)	IC50 (Staphylococcus aureus [5])	IC50 (Staphylococcus aureus [6])	IC50 (Vero)	IC50 (Staphylococcus aureus [7])
CN[C@@H](CC(C)C)C(=O)N[C@H]1C(=O)N[C@@H](CC(N)=O)C(=O)N[C@H]2C(=O)N[C@H]3C(=O)N[C@H](C(=O)N[C@@H](C(=O)O)c4cc(O)cc(O)c4-c4cc3ccc4O)[C@H](O)c3ccc(c(Cl)c3)Oc3cc2cc(c3O[C@H]2O[C@@H](CO)[C@H](O)[C@@H](O)[C@@H]2O[C@@H]2C[C@@](C)(N)[C@@H](O)[C@@H](C)O2)Oc2ccc(cc2Cl)[C@H]1O	1.4 µg/mL (≈ 0.966 µM)	> 20 µg/mL	3.3 µg/mL (≈ 2.28 µM)	–	–	–	–	–	–	–	–
CC(C)=CCC1=C2OC(C)(C)CC3OC23C(=O)C(C(=O)C(C)C)=C1O (centres undefined)	5.3 µg/mL (≈ 15.3 µM)	1.6 µg/mL (≈ 4.62 µM)	2.8 µg/mL (≈ 8.08 µM)	8.6 µg/mL (≈ 24.8 µM)	30 µg/mL (≈ 86.6 µM)	1.6 µg/mL (≈ 4.62 µM)	31 µg/mL (≈ 89.5 µM)	8.8 µg/mL (≈ 25.4 µM)	1.4 µg/mL (≈ 4.04 µM)	21 µg/mL (≈ 60.6 µM)	2.4 µg/mL (≈ 6.93 µM)
COc1cccc(OC)c1C(=O)N[C@@H]1C(=O)N2[C@@H]1SC(C)(C)[C@@H]2C(=O)O [METHICILLIN]	–	–	–	3.2 µg/mL (≈ 8.41 µM)	–	26.9 µg/mL (≈ 70.7 µM)	–	3 µg/mL (≈ 7.89 µM)	> 50 µg/mL	–	0.5 µg/mL (≈ 1.31 µM)
COc1cccc2c1C(=O)c1c(O)c3c(c(O)c1C2=O)C[C@@](O)(C(=O)CO)C[C@@H]3O[C@H]1C[C@H](N)[C@H](O)[C@H](C)O1 [DOXORUBICIN]	–	–	–	–	0.5 µg/mL (≈ 0.92 µM)	–	–	–	–	–	–
CC1=C2OC(C)(C)CC3OC23C(=O)C(C(=O)C(C)C)=C1O (centres undefined)	–	–	–	–	–	–	–	–	11.1 µg/mL (≈ 38 µM)	–	10 µg/mL (≈ 34.2 µM)
CCC(C)C(=O)C1=C(O)C(C)=C2OC(C)(C)CC3OC23C1=O (centres undefined)	–	–	–	–	–	–	–	–	6.2 µg/mL (≈ 20.2 µM)	–	5.6 µg/mL (≈ 18.3 µM)
